pIC50: −log10 of the molar value.
Assays:
[1] = species: Homo sapiens; assay: In vitro inhibitory concentration against thrombin-induced platelet aggregation in human platelet-rich plasma in presence of thrombin at 0.20 IU/mL; type: functional
Summary of the method: (§1)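 Healthy drug-free donors' venous blood centrifuged 800 rpm 8 min RT; PRP diluted with PPP to 2 × 10⁸ platelets/mL, one donor per series. PRP stirred (1100 rpm) with compound 0.05-1 mM ≥4 min, then bovine thrombin added at 37 °C; light transmittance recorded 4 min, PPP = 100%, PRP = 0%. Studies finished within 1 h of collection.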

[2] = species: Homo sapiens; assay: In vitro inhibitory concentration against thrombin-induced platelet aggregation in human platelet-rich plasma in presence of thrombin at 0.25 IU/mL; type: functional; summary of the method: as §1
[3] = species: Homo sapiens; assay: In vitro inhibitory concentration against thrombin-induced platelet aggregation in human platelet-rich plasma in presence of thrombin at 0.30 IU/mL; type: functional; summary of the method: as §1
[4] = species: Rattus norvegicus; assay: Maximal relaxing effect in isolated rat aortic rings with endothelium precontracted with 1 uM phenylephrine at 0.1-100 uM concentration; Range is 1.3-42.7%; type: functional, Aorta
Summary of the method: (§2)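 Thoracic aorta of adult male Wistar rats cut into 2 mm rings, one with intact and one with mechanically removed endothelium. Superfused 1 mL/min with modified Tyrode-type buffer, 37 °C, pH 7.44, carbogen; basal tension 2 g, isometric force. Endothelium checked with 1 µM carbachol against 1 µM phenylephrine. Compounds added 30 min after perfusion, on phenylephrine tone; some rings pretreated with 300 µM L-NAME. Mean ± SEM.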

[5] = species: Rattus norvegicus; assay: Maximal relaxing effect in isolated rat aortic rings without endothelium precontracted with 1 uM phenylephrine at 0.1-100 uM concentration; Range is 2.3-14%; type: functional, Aorta; summary of the method: as §2
[6] = species: Rattus norvegicus; assay: Relaxing effect dependent on nitric oxide in isolated rat aortic rings at 0.1-100 uM compound concentration; Range is 0-25%; type: functional, Aorta; summary of the method: as §2
[7] = Relative potency (REC) is the ratio of concentration of compound to the concentration of SFLLR-NH2 for producing equal relaxing effect on the isolated rat aortic rings; type: functional, Aorta
[8] = species: Rattus norvegicus; assay: Reduction of maximal relaxing response in isolated rat aortic rings precontracted with Nomega-nitro-L-arginine (L-NAME) at 0.1-100 uM concentration; Range is 17-18%; type: functional, Aorta; summary of the method: as §2
[9] = species: Rattus norvegicus; assay: Maximal relaxing effect of compound in isolated rat aortic rings precontracted phenylephrine at 100 uM concentration; type: functional, Aorta; summary of the method: as §2
[10] = species: Rattus norvegicus; assay: Maximal relaxing effect of compound in isolated rat aortic rings precontracted with 1 uM phenylephrine at 100 uM concentration; type: functional, Aorta; summary of the method: as §2
[11] = species: Homo sapiens; assay: Inhibitory concentration against SFLLR-NH2 (2.5 uM) induced platelet aggregation in human platelet-rich plasma; type: functional, organism-based
Summary of the method: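 Human PRP (2 × 10⁸ platelets/mL, healthy donors) stirred with compound, then aggregation triggered by SFLLR-NH₂ 2.5 µM instead of thrombin; optical aggregometry read-out.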

[12] = species: Rattus norvegicus; assay: Contraction in isolated rat aortic rings without endothelium at 10-100 uM concentration; Range is 2-3%; type: functional, Aorta; summary of the method: as §2
[13] = species: Rattus norvegicus; assay: Maximal relaxing effect in isolated rat aortic rings with endothelium precontracted with 1 uM phenylephrine at 0.1-100 uM concentration; Range is 1.8-40.7%; type: functional, Aorta; summary of the method: as §2

Compound | pIC50 [1] | pIC50 [2] | pIC50 [3] | Max efficacy [4] [%] | Max efficacy [5] [%] | Relaxation [6] [%] | Relative potency [7] | Reduction [8] [%] | Max efficacy [9] [%] | Max efficacy [10] [%] | pIC50 [11] | Contraction [12] [%] | Max efficacy [13] [%]
NC(N)=NCCCCCC(=O)NCC1CCN(C(=O)C(N)Cc2ccccc2)CC1 (stereo not given) | < 3.00 | < 3.00 | 3.06 | 42.7 | 14 | 25 | 13.6 | 18 |  |  |  |  | 
N=C(N)NCCCCCC(=O)NC1CCN(C(=O)Cc2ccccc2)C1 (stereo not given) | 3.96 | 3.92 | 3.68 |  |  |  | 17.3 |  | 37.5 |  |  |  | 
N=C(N)NCCCCCC(=O)NCC1CCN(C(=O)Cc2ccccc2)CC1 | 3.85 | < 3.60 | < 3.60 |  |  |  | 0.06 |  |  | 91.4 |  |  | 
NC(N)=NCCCCCC(=O)N1CCN(C(=O)C(N)Cc2ccccc2)CC1 (stereo not given) | 3.92 | 4.05 | 3.62 |  |  |  | 38.2 |  |  |  | 3.43 |  | 
N=C(N)NCCCCCC(=O)N1CCN(C(=O)Cc2ccccc2)CC1 | 3.34 | 3.29 | 3.36 |  |  |  | 0.19 |  |  | 81 | 3.11 |  | 
NC(N)=NCCCCCC(=O)NC1CCN(C(=O)C(N)Cc2ccccc2)C1 (stereo not given) | 3.38 | 3.47 | 3.41 |  |  |  | 24 |  |  |  |  | 3 | 40.7

— ChEMBL document CHEMBL1148334, “Design and synthesis of novel biologically active thrombin receptor non-peptide mimetics based on the pharmacophoric cluster Phe/Arg/NH2 of the Ser42-Phe-Leu-Leu-Arg46 motif sequence: platelet aggregation and relaxant activities” (J Med Chem, 2004)
